A selection: hits, their analogues and other compounds. The true share with any hit is near 9.4%.
Beta cell apopt: beta cell apoptosis inhibition | INS-1E cytokine-induced death, ATP luminescence, 48 h; percent of positive-control rescue, neutral wells zero | protection from apoptosis, % (concentration not given with the values) | 300,000 compounds, 0.8% hits;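 active means Every replicate reaches about 75%, or at least half do and their mean reaches it too, limit read from the data; inconclusive means At least half of replicates reach the limit but their mean does not; inactive means Under half of replicates reach the limit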;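 further: 0% = cytokine-treated negative control wells and 100% = positive control rescue; higher means more ATP so stronger rescue from cytokine killing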
CSC inhib: blocks cancer stem cells. cancer stem cell-like cells viability, luminescence. inhibition, % at 7.5 µM. 300,000 compounds, 1.1% hits; in the data active means inhibition above about 75%; inconclusive means no clear call, values can overlap the other calls; tested in HMLE shEcad cells
SKKanGAS inh: blocks kanamycin growth of S. pyogenes SKKanGAS strain; inhibition, % at 7.5 µM; BacTiter-Glo, 6 h; 300,000 compounds, 1.3% hits;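 active means mean replicate score, as percent of positive control median, at least 50; inconclusive means mean below 50 but one replicate at or above 50; inactive means mean and every replicate below 50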;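 further: strain carries kanamycin resistance gene driven by streptokinase promoter and grows in 40 µg/ml kanamycin; loss of luminescence reflects streptokinase promoter inhibition or plain growth inhibition; 0% = median of DMSO wells and 100% = positive control at its reference dose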
Mdm2-MdmX inh: human Mdm2/MdmX binding inhibition. O15151+Q00987. SaOS-2 split-luciferase Mdm2/MdmX complementation, luminescence. inhibition, % at 8 µM. 330,000 compounds, 3% hits. AID 485346;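 active means inhibition of at least 50% at 8 µM in the primary screen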
Target sequence (O15151 whole entry, looked up): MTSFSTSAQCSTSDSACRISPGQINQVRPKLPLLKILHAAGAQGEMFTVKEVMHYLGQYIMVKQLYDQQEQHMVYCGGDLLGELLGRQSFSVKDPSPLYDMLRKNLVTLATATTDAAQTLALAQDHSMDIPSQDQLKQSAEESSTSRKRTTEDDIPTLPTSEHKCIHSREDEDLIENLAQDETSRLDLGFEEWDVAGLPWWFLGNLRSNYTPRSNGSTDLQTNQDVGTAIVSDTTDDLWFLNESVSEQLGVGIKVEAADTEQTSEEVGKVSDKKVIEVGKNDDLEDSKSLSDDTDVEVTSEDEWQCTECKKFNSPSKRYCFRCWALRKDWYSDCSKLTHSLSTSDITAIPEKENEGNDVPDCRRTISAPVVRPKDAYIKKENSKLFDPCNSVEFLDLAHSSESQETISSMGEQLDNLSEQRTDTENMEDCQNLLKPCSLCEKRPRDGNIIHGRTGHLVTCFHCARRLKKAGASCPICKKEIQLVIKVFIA
Target sequence (Q00987 whole entry, looked up): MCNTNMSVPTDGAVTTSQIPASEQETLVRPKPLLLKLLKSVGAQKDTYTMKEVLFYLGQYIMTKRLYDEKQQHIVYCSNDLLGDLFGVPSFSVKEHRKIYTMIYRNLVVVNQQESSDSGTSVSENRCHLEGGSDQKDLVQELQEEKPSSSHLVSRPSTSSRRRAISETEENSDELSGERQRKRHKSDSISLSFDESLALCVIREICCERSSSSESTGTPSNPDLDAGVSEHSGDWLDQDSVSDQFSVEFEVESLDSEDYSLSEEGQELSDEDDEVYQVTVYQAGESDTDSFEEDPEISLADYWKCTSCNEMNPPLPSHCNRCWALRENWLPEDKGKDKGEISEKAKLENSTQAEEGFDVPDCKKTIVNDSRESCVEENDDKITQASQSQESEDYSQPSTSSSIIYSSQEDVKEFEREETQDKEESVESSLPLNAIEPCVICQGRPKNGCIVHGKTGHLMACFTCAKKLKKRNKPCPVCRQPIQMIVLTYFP
Lmaj promast: reduces viability of Leishmania major promastigotes | resazurin fluorescence viability | inhibition, % at 10 µM | 200,000 compounds, 9% hits | AID 1063; in the data active means inhibition above about 50%;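 further: promastigotes grown with compound for 44 hours at 28 °C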
T cruzi inh: T. cruzi replication inhibition; T. cruzi beta-gal in NIH3T3, luminescence, 90 h; inhibition, % (test concentration not listed); 300,000 compounds, 1.4% hits; AID 1885;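 active means mean inhibition across valid replicates above about 55%, limit read from the data; inconclusive means mean below that limit but half or more replicates reach it; inactive means mean below it, under half of replicates reach it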;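 further: signal also drops with host cell toxicity which is not excluded here; 0% = plate median of DMSO wells and 100% = zero luminescence signal; higher percent means less beta-gal luminescence so fewer parasites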
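System – NIH/3T3 host cells with β-galactosidase reporter T. cruzi · Doses – single 50 nL compound addition per well in DMSO · Reagent – 5000 T. cruzi trypomastigotes/well · Medium – Low-serum DMEM with 2% FBS · Timing – ≥90 h infection period, 3 h prior cell attachment · Evaluation – parasite load inhibition, % · Technique – GalScreen luminescence, 60 min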
Mdm2-MdmX conf: human Mdm2/MdmX binding inhibition, confirmed | 10,000 compounds, 55% hits | luminescent assay | shares compounds with Mdm2-MdmX inh | inhibition, % at 8 µM; in the data active means inhibition above about 40%
FLuc counter: full-length luciferase inhibition in Mdm2/MdmX counter-screen; shares compounds with Mdm2-MdmX inh; SaOS-2 full-length luciferase counterscreen, luminescence; inhibition, % at 8 µM; 6,200 compounds, 77% hits; AID 504607;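 active means mean inhibition at 8 µM reaching about 37%, which flags the compound as non-specific, limit read from the data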;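 further: p53-null SaOS-2 cells with luciferase driven by a doxycycline-inducible promoter; compound on cells about two nights before reading with doxycycline added after day one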
* marks the source's active call; other numbers are inactive results; ? = inconclusive; · = no result given.

SMILES	Beta cell apopt	CSC inhib	SKKanGAS inh	Mdm2-MdmX inh	Lmaj promast	T cruzi inh	Mdm2-MdmX conf	FLuc counter
CCC1CCCCN1CCCNC(=O)c1ccc(/C=C2/Sc3ccccc3NC2=O)cc1 (centres undefined)	28.9	-2.4	-6.6	85.9*	·	-12.6	39.8	55.2*
Cc1ccc(NC(=O)CN2C(=O)S/C(=C\c3ccccn3)C2=O)cc1C	0.3	-14.4	·	68.2*	·	·	28.6	·
COc1ccc(-c2nn(-c3ccccc3)cc2C(=O)N2CCN(C(=O)c3ccco3)CC2)cc1	-5.8	-12.5	·	0.1	·	·	·	·
Cn1nnc2c[n+](CC(=O)c3ccc4ccccc4c3)cc(Br)c21	-5.1	5.4	8.9	65.0*	·	-15.7	32.1	62.9*
Cc1cc(N2CCN(c3ccccc3)CC2)nc(NCc2ccccc2)n1	36.3	-14.1	9.3	75.7*	28.6	55.3*	32.5	·
Cc1cccc(C)c1NC(=O)CN1C(=O)S/C(=C\c2cccn2C)C1=O	-9.0	-11.4	-15.6	80.1*	3.7	-4.2	1.6	·
Cc1cc(C)n(-c2nc(NCCN(C)C)c3c4c(sc3n2)CCCC4)n1	111.6*	53.4	16.5	99.7*	·	50.3	88.8*	21.3
COc1ccccc1C(CC(=O)Nc1ccccc1C)c1ccc(OC(C)C)cc1 (centres undefined)	5.4	1.7	10.3	19.1	38.2	11.8	·	·
CCOC(=O)c1c(NC(=O)CSc2nnnn2-c2ccccc2OCC)sc2c1CC(C)(C)NC2(C)C	37.5	55.8	-6.4	57.6*	·	56.6*	41.5*	73.0*
CCC(C)N(C(=O)CSc1nnc(C)n1C)C1CCS(=O)(=O)C1 (centres undefined)	·	-17.9	-2.7	-12.7	·	0.9	·	·
Cc1cc(NC(=O)CC2CCCC2)n(-c2nc3ccccc3[nH]2)n1	20.7	31.2	51.1*	56.6*	21.9	18.8	11.1	·
COc1ccc2cc(C(=O)/C=C/c3cc(OC)c(OC)c(OC)c3)ccc2c1	-5.7	46.4	10.8	74.6*	·	2.8	53.9*	78.1*
COCCC(=O)N1CCC(Oc2ccc(C(=O)NCc3nccn3C)cc2)CC1	-17.0	2.8	-2.4	14.3	·	2.5	·	·
CCCC(=O)N=C1SC2CS(=O)(=O)CC2N1c1ccc(-c2nc3ccc(C)cc3s2)cc1 (centres undefined)	-3.6	9.6	10.6	72.9*	-7.6	33.2	-109.5	·
O=C(O)c1cc(N/N=C/c2c(O)ccc3ccccc23)ccc1Cl	-10.2	10.7	10.0	-71.0	·	-10.8	·	·
COc1ccc(-c2cc(C(=O)Nc3c(C)nn(Cc4ccccc4)c3C)no2)cc1	-0.5	9.3	0.2	62.9*	-11.5	18.6	20.0	·
O=c1c2ccccc2oc2ccc(C#CC3(O)CCCCC3)cc12	-4.7	92.7*	6.4	59.1*	·	31.8	51.0*	172.9*
CCN(CC)c1ccc2cc(/C(N)=N/NC(=O)c3cccs3)c(=O)oc2c1	5.4	6.3	17.6	84.8*	·	6.3	70.8*	84.1*
CC(C)(C)NC(=O)NC(=O)CN1C(=O)NC(c2ccccc2)(c2ccccc2)C1=O	0.5	28.5	-4.7	-2.2	·	-4.7	·	·
CCN1CCN(C(CNS(=O)(=O)c2ccc(OC)c(C)c2)c2cccnc2)CC1 (centres undefined)	4.0	11.1	-13.0	-1.2	·	22.1	·	·
COc1ccc(NC(=O)CN(C)C(=O)c2sc3cc(Cl)ccc3c2Cl)cc1	·	11.9	20.7	32.6	·	-9.6	·	·
COc1ccc(CCn2c(=N)c(C(=O)NC3CCCC3)cc3c(=O)n4ccccc4nc32)cc1	-0.6	-3.3	-6.9	51.6*	·	2.4	-0.5	·
Cc1ccc(NC(=O)COC(=O)[C@H](C)N2C(=O)C3CC=CCC3C2=O)cc1S(=O)(=O)N(C)C (some centres undefined)	-3.2	3.7	7.7	14.9	4.0	-4.6	·	·
O=C(CCN1C(=O)S/C(=C\c2ccc(F)cc2)C1=O)Nc1ccc(O)cc1C(=O)O	-1.4	-17.2	6.2	7.5	·	-4.4	·	·
COc1ccc(C(NC(=O)C2CCCCC2)c2c(O)ccc3ccccc23)cc1 (centres undefined)	3.9	17.2	1.2	52.6*	99.8*	30.6	12.9	·
COc1ccc(-c2nn(-c3ccccc3)cc2C(=O)N2c3ccc(C)cc3C3CN(C)CCC32)cc1 (centres undefined)	14.7	·	6.3	53.9*	59.1*	39.9	35.5	73.8*

From PubChem
